Data set [1] deals with CCRF-CEM. Description: Cytotoxicity against human CCRF-CEM cells after 72 hrs by XTT assay. Format: functional, cell-based. Put shortly: (§1)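 Leukaemic CCRF-CEM cells and their taxol- and vinblastine-resistant sublines exposed for 72 h. XTT assay read at 450 and 630 nm after 6 h with phenazine methosulfate-XTT at 37 °C. IC50 obtained by the median-effect principle from six or seven concentrations, in duplicate or triplicate.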
(Tetrazolium dyes change colour on reduction, which living cells bring about.)

Data set [2] concerns CCRF-CEM. The experiment in a line: Cytotoxicity against taxol-resistant human CCRF-CEM cells after 72 hrs by XTT assay. Format: functional, cell-based. Put shortly:
as §1

For data set [3], the system named is CCRF-CEM. The experiment in a line: Cytotoxicity against vinblastine-resistant human CCRF-CEM cells after 72 hrs by XTT assay. The class given is functional, cell-based. The procedure, abridged: as §1
Data set [4] has as its system MX1. Description: Cytotoxicity against human MX1 cells after 72 hrs by SRB assay. Format: functional, cell-based. The conditions noted are these: MX1, 72 h. The procedure, abridged:
(§2)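 Solid tumour cells (breast MX-1, colon HCT116) exposed for 72 h. Growth measured by SRB assay. IC50 obtained by median-effect plot from six or seven concentrations, in duplicate or triplicate.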
(In general: Sulforhodamine B stains cellular protein and so reports cell mass.)

The subject of another data set is HCT-116. The experiment in a line: Cytotoxicity against human HCT116 cells after 72 hrs by SRB assay. Format: functional, cell-based. The conditions noted are these: HCT-116, 72 h. Put shortly: as §2
Data set [5] is described as follows: Chemical stability assessed as half life at 1 mg in DMSO/Tween 80/normal saline solution. Format: physicochemical. Put shortly:
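1 mg of compound held in i.v. vehicle (DMSO/Tween 80/normal saline, 0.5:0.4:1.6 v/v/v). Degradation followed by silica TLC (CHCl3/MeOH 10:1) and confirmed by reversed-phase HPLC.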

The nature of data set [6]: Stability in rat plasma assessed as half life at 5 ug/mL by HPLC. Format: ADME, cell-free. The procedure, abridged: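 Rat plasma (100 µL, 5 µg/mL compound) deproteinised with acetonitrile (1:2), centrifuged at 10,000 g for 10 min and filtered. Analysed by HPLC on methanol:10 mM NaH2PO4 (60:40, pH 3.0) at 0.8 mL/min, UV 266 nm, quantified by peak area. Detection limit 20 ng/mL; n = 4.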

Data set [7] in a line: Cytotoxicity against human H1299 cells. Format: functional, cell-based. Particulars: NCI-H1299.
In the next data set the test system is NCI-H1299. Description: Induction of DNA interstrand cross linking in 20 Gy irradiated human H1299 cells at 10 uM after 1 hr by comet assay. The class given is functional. Put shortly:
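H1299 cells (2 × 10^5) plated and grown for 32 h at 37 °C in 5% CO2, then drug-treated for 1 h. Cells given 20 Gy irradiation and embedded in 1.2% low-melting agarose for a modified comet assay under subdued light. Tail moment scored in 100 cells. Cross-linking % = [1 − (TMdi−TMcu)/(TMci−TMcu)] × 100. Three experiments, mean ± SD.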

Data set [8] relates to MX1. Description: Antitumor activity in human MX1 cells xenografted mouse assessed as complete tumor remission at 100 mg/kg, iv administered in Q2D x 5 schedule. Format: functional, organism-based. Details: dose 100 mg/kg.
In data set [9] the test system is Mus musculus. The experiment in a line: Toxicity against human MX1 cells xenografted mouse assessed as body weight loss at 100 mg/kg, iv administered in Q2D x 5 schedule. The class given is organism-based. The conditions noted are these: in vivo. Also noted: dose 100 mg/kg, route intravenous. Put shortly:
(§3)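 Nude nu/nu male mice (8 weeks or older, 22 g or more) carrying xenografts, given i.v. tail-vein injections in DMSO/Tween 80/saline vehicle, n = 3. Host toxicity taken as body weight change from the initial pretreatment weight, tracked through and after dosing.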
In general terms: In xenograft studies the graft and the host belong to different species.

In another data set the test system is U-87 MG. Description: Antitumor activity in human U87 MG cells xenografted mouse at 100 mg/kg, iv administered in Q2D x 5 schedule. The class given is functional, organism-based. Details: dose 100 mg/kg. Particulars: U-87MG ATCC.
Data set [10] deals with Mus musculus. The experiment in a line: Toxicity against human U87 MG cells xenografted mouse assessed as body weight loss at 100 mg/kg, iv administered in Q2D x 5 schedule. Format: organism-based, U-87MG ATCC. Also noted: dose 100 mg/kg, route intravenous. The conditions noted are these: in vivo. Put shortly: as §3
Data set [11] relates to CCRF-CEM. The experiment in a line: Selectivity ratio of IC50 for taxol-resistant human CCRF-CEM cells to IC50 for human CCRF-CEM cells. Format: functional. The procedure, abridged:
(§4)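 Fold resistance: IC50 in the taxol- or vinblastine-resistant CCRF-CEM subline divided by the IC50 in parent CCRF-CEM.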

In data set [12] the test system is CCRF-CEM. The experiment in a line: Selectivity ratio of IC50 for vinblastine-resistant human CCRF-CEM cells to IC50 for human CCRF-CEM cells. Format: functional. Put shortly:
as §4

Activity calls are given as the source filed them. The calls are words filed in the database; no cut-off is given here.

Experimental findings from ChEMBL document CHEMBL1150326 (Bioorg Med Chem, 2008) are described below.

One may read the IC50 as the concentration at which inhibition is half-maximal. Low values mean inhibition by little substance, high ones a need for much substance. Usually half-life stands for the time in which the quantity being followed falls by half. Consider `Cc1ccc(Nc2c3ccccc3nc3c(C)cccc23)cc1NC(=O)Nc1ccc(N(CCCl)CCCl)cc1`, for which the IC50 in the data set on CCRF-CEM [1] amounted to 77.8 nM; in the data set on CCRF-CEM [2], 91.8 nM; in the data set on CCRF-CEM [3], 128 nM; in the data set on MX1 [4], 240 nM; in the data set with HCT-116, 437 nM; in data set [7], 510 nM. Also, in [5], the half-life is 55 days. Also, the half-life at 5 ug/mL in data set [6] is 2.26 days. Moreover, the figures for the Activity in the data set on NCI-H1299, with Mus musculus [9] and in the data set on Mus musculus [10] were 39.2%, 10% and 15%, respectively. The result in the data set with MX1 [8] and in the data set on U-87 MG was Active. The entries for the “Ratio IC50” value in the data set with CCRF-CEM [11] and with CCRF-CEM [12] were 1.18 and 1.64, respectively.
